In brackets after ≈: the same amount, converted by molar mass.
How the values were obtained:
[1] = tested on: Mycobacterium tuberculosis; experiment: Antitubercular activity against Mycobacterium tuberculosis H37Rv by microplate alamar blue assay; format: functional
Method in brief: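 M. tuberculosis H37Rv (ATCC 27294) tested in the microplate Alamar Blue assay with fluorescence read-out. MIC taken as the lowest drug concentration giving ≥90% inhibition relative to untreated cultures.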

Vero = experiment: Cytotoxicity against african green monkey Vero cells; format: cell-based; conditions: Chlorocebus sabaeus
Method in brief: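 Vero cells (ATCC CCL-81) tested in the CellTiter 96 aqueous nonradioactive cell proliferation assay. Maximum (100%) cytotoxicity set by lysing cells with sodium dodecyl sulfate. IC50 defined as the reciprocal dilution giving 50% inhibition of the Vero cells.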

[2] = Selectivity index, ratio of IC50 for african green monkey Vero cells to MIC for Mycobacterium tuberculosis H37Rv; format: functional
Method in brief: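 Calculated as Vero IC50 (CellTiter 96 aqueous assay, ATCC CCL-81 cells) divided by the H37Rv MIC (microplate Alamar Blue, ≥90% inhibition relative to untreated cultures).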

CCCCCCCCCCCC(=O)O[C@H]1CC[C@]23C[C@]24CC[C@]2(C)[C@@H]([C@H](C)C/C=C/C(C)(C)O)CC[C@@]2(C)[C@@H]4CC[C@H]3C1(C)C
MIC [1]: > 128 mg/L

CC1(C)CC[C@]2(C)CC[C@]3(C)C(=CC[C@@H]4[C@@]5(C)CC[C@H](O)C(C)(C)[C@@H]5CC[C@]43C)[C@@H]2C1 [beta-AMYRIN]
MIC [1]: 64 mg/L (≈ 150 µM)

CO[C@H]1/C=C/O[C@@]2(C)Oc3c(C)c(O)c4c(O)c(c(/C=N/N5CCN(C)CC5)c(O)c4c3C2=O)NC(=O)/C(C)=C\C=C\[C@H](C)[C@H](O)[C@@H](C)[C@@H](O)[C@@H](C)[C@H](OC(C)=O)[C@@H]1C [RIFAMPIN]
MIC [1]: 0.06 mg/L (≈ 0.0729 µM)

C[C@H]1[C@H](C)CC[C@]2(C)CC[C@]3(C)C(=CC[C@@H]4[C@@]5(C)CC[C@@H](O)C(C)(C)[C@@H]5CC[C@]43C)[C@H]12
MIC [1]: > 128 mg/L

C=C(C)[C@@H]1CC[C@]2(C)CC[C@]3(C)[C@H](CC[C@@H]4[C@@]5(C)CC[C@H](O)C(C)(C)[C@@H]5CC[C@]43C)[C@@H]12 [LUPEOL]
MIC [1]: > 128 mg/L

CC(C)CCC[C@@H](C)[C@H]1CC[C@@]2(C)[C@@H]3CC[C@H]4C(C)(C)[C@@H](O)CC[C@@]45C[C@@]35CC[C@]12C [CYCLOARTANOL]
MIC [1]: 8 mg/L (≈ 18.7 µM) | IC50 (Vero): 102 mg/L (≈ 239 µM) | Ratio [2]: 12.8

O=c1c(O[C@@H]2O[C@H](CO)[C@@H](O)[C@H](O)[C@H]2O)c(-c2ccc(O)cc2)oc2cc(O)cc(O)c12 [ASTRAGALIN]
MIC [1]: > 128 mg/L

C=C[C@@]1(C)C=C2CC[C@@H]3[C@@](C)(CCC(=O)[C@@]3(C)CO)[C@H]2C[C@H]1O [LECHERONOL B]
MIC [1]: 128 mg/L (≈ 402 µM)

O=C(c1c(O)cc(O)cc1O)[C@H](O)[C@H](O)c1cc(O)c(O)c(O)c1
MIC [1]: > 128 mg/L

CC1(C)CC[C@]2(C)CC[C@]3(C)C(=CC[C@@H]4[C@@]5(C)CC[C@@H](O)C(C)(C)[C@@H]5CC[C@]43C)[C@@H]2C1
MIC [1]: 12.2 mg/L (≈ 28.6 µM) | IC50 (Vero): 127 mg/L (≈ 298 µM) | Ratio [2]: 10.4

C=C[C@@]1(C)C=C2CC[C@H]3C(C)(C)C(=O)C[C@@H](O)[C@@]3(C)[C@H]2C[C@H]1O [LECHERONOL A]
MIC [1]: 4 mg/L (≈ 12.6 µM) | IC50 (Vero): 105 mg/L (≈ 329 µM) | Ratio [2]: 26.2

C=C(C)[C@@H]1CC[C@]2(C)CC[C@]3(C)[C@H](CC[C@@H]4[C@@]5(C)CC[C@@H](O)C(C)(C)[C@@H]5CC[C@]43C)[C@@H]12
MIC [1]: 13.4 mg/L (≈ 31.4 µM) | IC50 (Vero): 127 mg/L (≈ 298 µM) | Ratio [2]: 10.4

C[C@@H]1CC[C@]2(C(=O)O)CC[C@]3(C)C(=CC[C@@H]4[C@@]5(C)C[C@@H](O)[C@H](O)[C@@](C)(CO)[C@@H]5CC[C@]43C)[C@@H]2C1
MIC [1]: > 128 mg/L

O=c1c(O[C@@H]2O[C@H](CO)[C@@H](O)[C@H](O)[C@H]2O)c(-c2ccc(O)c(O)c2)oc2cc(O)cc(O)c12 [ISOQUERCETIN]
MIC [1]: 94 mg/L (≈ 202 µM)
